Measurements gathered from unrelated publications.
Lines come from different studies, so protocols differ. ≈ marks a conversion by molar mass, not a printed value.

SMILES | tested on | test | setting | quantity | value
O=C(Nc1ccccc1-c1ccc(F)c(F)c1)c1nccnc1C(F)(F)F | Rhizoctonia solani | microbial growth |  | EC50 | 0.2 µg/mL (≈ 0.527 µM)
O=C1NN=C(N=Cc2ccc(O)c(O)c2)C1=NNn1c(-c2ccccc2)nc2ccccc2c1=O | Trichophyton rubrum | microbial growth, broth dilution |  | MIC | 107 µM (≈ 50 µg/mL)
COc1ccc(-c2nc3ncccn3c2NC(C)(C)CC(C)(C)C)cc1O | Leishmania amazonensis | parasite growth, MTT | 72 h, promastigote | IC50 | > 100 µM
COc1ccc(S(=O)(=O)c2ccc(C)cc2)c(OC)c1OC | Leishmania braziliensis | parasite growth, MTT | 24 h, promastigote | IC50 | 91.7 µM
CC1=NN(CNC(=O)c2ccccc2)C(=O)C1=NNn1c(-c2ccccc2)nc2ccccc2c1=O | Trichophyton rubrum | microbial growth, broth dilution |  | MIC | 104 µM (≈ 49.8 µg/mL)
c1cnc2nc(-c3ccc4c(c3)OCO4)c(NCCN3CCOCC3)n2c1 | Leishmania amazonensis | parasite growth, MTT | 72 h, promastigote | IC50 | > 100 µM
COc1ccc(Sc2ccc(C)cc2)c(OC)c1OC | Leishmania braziliensis | parasite growth, MTT | 24 h, promastigote | IC50 | 40.3 µM
CC1=NN(CNC(=O)c2ccccn2)C(=O)C1=NNn1c(-c2ccccc2)nc2ccccc2c1=O | Trichophyton rubrum | microbial growth, broth dilution |  | MIC | 104 µM (≈ 50 µg/mL)
Clc1ccccc1-c1ccc(CNCC2(N3CCCC3)COC2)o1 | GBM6 | cell growth or viability | 30 µM, 48 h | viability | 80.6%
COc1ccc(-c2ccc(-c3ccc(C(=N)N)nc3)s2)cc1Cl | NCI-H322M | cell growth or viability, SRB |  | GI50 | 1.67 µM
COc1cccc(-c2nc3ncccn3c2NC(C)(C)CC(C)(C)C)c1 | Leishmania amazonensis | parasite growth, MTT | 72 h, promastigote | IC50 | 17 µM
c1ccc(-c2ccc(CNCC3(N4CCCC4)COC3)o2)cc1 | T98G | cell growth or viability | 30 µM, 48 h | viability | 74.2%
